SMILES strings stand for the structures. Converted amounts (≈) assume the structure as drawn. The source made the active and inactive calls. The rule behind the calls is not given here. Bounds are passed on as bounds.

A short description of data set [1]: Antagonist activity at Torpedo californica nACh receptor expressed in Xenopus oocytes assessed as inhibition of acetylcholine-induced current response. To be noted: Tetronarce californica, Oocyte. Type of data set: functional, cell-based. Summed up: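 Torpedo nACh receptor cRNA (2α:1β:1γ:1δ, ~25 ng) injected into Xenopus oocytes. Two-electrode clamp at −50 mV in ND96. Currents were evoked by 10 μM ACh (~EC20), then by ACh plus 1–100 μM drug for 15–20 s with ~3 min washes. Currents were normalized to the ACh response and fit to a logistic inhibition equation; 3 oocytes.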

Data set [2] concerns the target T1, GABA-A receptor; alpha-1/beta-3/gamma-2 (Homo sapiens) (UniProt P14867+P18507+P28472). Description: Increase of [3H]muscimol binding to alpha1beta3gamma2 GABAA receptor expressed in HEK293S-TetR cells after 1 hr by liquid scintillation counting relative to control. Type of data set: cell-based. Summed up:
(§1)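 Membranes from HEK293S-TetR cells expressing α1β3γ2 GABAA receptors (200 μg protein) in 10 mM phosphate pH 7.4, 200 mM KCl, 1 mM EDTA. Incubated with 3 nM [3H]muscimol or 1.5 nM [3H]flunitrazepam plus drug for 1 h at 4°C. Nonspecific binding was set with 1 mM GABA or 1 mM flurazepam. Filtered onto PEI-treated filters, then scintillation-counted; triplicates.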

The next data set concerns Xenopus laevis. Kind of data set: Anesthetic activity in Xenopus laevis tadpoles assessed as loss of righting reflexes. Type of data set: functional, organism-based. To be noted: Tadpole. In a few lines:
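Xenopus tadpoles in groups of 5 were held in 2.5 mM Tris HCl pH 7.4 under low light at seven concentrations from 1.0 to 20 μM, with ethanol ≤5 mM. Each animal was flipped every 10 min until a stable response, usually at 40 min. LoRR meant failure to right within 5 s. Only animals that recovered overnight were analysed. Quantal scores were fit to a logistic equation.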

For data set [3], the target named is GABA-A receptor; agonist GABA site. Kind of data set: Agonist activity at human alpha1beta2gamma2L GABAA receptor expressed in Xenopus oocytes assessed as potentiation of GABA-induced current response by two-electrode voltage clamp electrophysiology assay. The format is functional, cell-based. The conditions noted are these: oocyte.
Data set [4] addresses T1, GABA-A receptor; alpha-1/beta-3/gamma-2 (Homo sapiens). Kind of data set: Increase of [3H]-flunitrazepam binding to alpha1beta3gamma2 GABAA receptor expressed in HEK293S-TetR cells up to 400 uM after 1 hr by liquid scintillation counting. Type of data set: cell-based. In a few lines:
as §1

Data set [5] shares this target. Description: Increase of [3H]-flunitrazepam binding to alpha1beta3gamma2 GABAA receptor expressed in HEK293S-TetR cells at 0.1 to 40 uM after 1 hr by liquid scintillation counting relative to control. Type of data set: cell-based. Summed up:
as §1

Data set [6] shares this target. Kind of data set: Increase of [3H]-flunitrazepam binding to alpha1beta3gamma2 GABAA receptor expressed in HEK293S-TetR cells at >30 uM after 1 hr by liquid scintillation counting. Type of data set: cell-based. In a few lines:
as §1

Data set [7] can be described thus: Aqueous solubility of the compound in water.
The target in data set [8] is T2, GABA-A receptor; agonist GABA site (Homo sapiens) (UniProt P14867+P47870+P28472+P48169+P34903+P18505+P47869+P31644+Q16445). Description: Agonist activity at human alpha1beta2gamma2L GABAA receptor expressed in Xenopus oocytes assessed as potentiation of channel current response by two-electrode voltage clamp electrophysiology assay relative to control. The format is functional, cell-based. The conditions noted are these: Oocyte.

For data set [9], the target named is GABA-A receptor; agonist GABA site. Kind of data set: Agonist activity at human alpha1beta2gamma2L GABAA receptor expressed in Xenopus oocytes assessed as potentiation of channel current response by two-electrode voltage clamp electrophysiology assay. Type of data set: functional, cell-based. To be noted: oocyte.
Data set [10] deals with Tetronarce californica. Description: Binding affinity to Torpedo californica nACh-delta receptor assessed as photoincorporation at 1.7 uM by SDS-PAGE followed by fluorography analysis. To be noted: tested as the 3H-labelled form. In a few lines: (§2)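 Torpedo californica electric-organ nACh receptor-rich membranes at 2 mg/mL in Torpedo saline pH 7.0 with 1 mM oxidized glutathione. Membranes were equilibrated 30 min with 1.7 μM [3H]ligand alone or with 100 μM tetracaine, 100 μM phencyclidine, 300 μM propofol and/or 1 mM carbamylcholine. Samples were UV-irradiated at 365 nm on ice for 30 min. Read-out: 8% SDS-PAGE, fluorography (2 weeks) and scintillation counting of gel bands.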

For data set [11], the system named is Tetronarce californica. Description: Binding affinity to Torpedo californica nACh-gamma receptor assessed as photoincorporation at 1.7 uM by SDS-PAGE followed by fluorography analysis in presence of tetracaine. The conditions noted are these: tested as the 3H-labelled form. Summed up:
as §2

The test system of data set [12] is Tetronarce californica. Description: Binding affinity to Torpedo californica nACh-gamma receptor assessed as photoincorporation at 1.7 uM by SDS-PAGE followed by fluorography analysis in presence of propofol. To be noted: tested as the 3H-labelled form. In a few lines: as §2
Data set [13] concerns the target T2, GABA-A receptor; agonist GABA site (Homo sapiens). Description: Agonist activity at human alpha1beta2gamma2L GABAA receptor expressed in Xenopus oocytes assessed as potentiation of GABA-induced current response at 6 uM by two-electrode voltage clamp electrophysiology assay relative to control. Type of data set: functional, cell-based. The conditions noted are these: Oocyte.

For data set [14], the system named is Tetronarce californica. Description: Binding affinity to Torpedo californica nACh-gamma receptor assessed as photoincorporation at 1.7 uM by SDS-PAGE followed by fluorography analysis in presence of carbamylcholine. The conditions noted are these: tested as the 3H-labelled form. Summed up: as §2
Data set [15] is described as follows: Binding affinity to VDAC assessed as photoincorporation at 1.7 uM by SDS-PAGE followed by fluorography analysis. To be noted: tested as the 3H-labelled form. Summed up: as §2
Data set [16] deals with Tetronarce californica. Kind of data set: Binding affinity to Torpedo californica nACh-delta receptor assessed as photoincorporation at 1.7 uM by SDS-PAGE followed by fluorography analysis in presence of carbamylcholine. To be noted: tested as the 3H-labelled form. In a few lines:
as §2

Data set [17] concerns Tetronarce californica. Description: Binding affinity to Torpedo californica nACh-gamma receptor assessed as photoincorporation at 1.7 uM by SDS-PAGE followed by fluorography analysis. To be noted: tested as the 3H-labelled form. Summed up: as §2
Data set [18] concerns Tetronarce californica. Description: Binding affinity to Torpedo californica nACh-beta receptor assessed as photoincorporation at 1.7 uM by SDS-PAGE followed by fluorography analysis in presence of carbamylcholine. To be noted: tested as the 3H-labelled form. Summed up:
as §2

Data set [19] is described as follows: Binding affinity to Na+/K+ ATPase alpha assessed as photoincorporation at 1.7 uM by SDS-PAGE followed by fluorography analysis. The conditions noted are these: tested as the 3H-labelled form. Summed up: as §2
In data set [20] the test system is Tetronarce californica. Description: Binding affinity to Torpedo californica nACh-alpha receptor assessed as increase photoincorporation at 1.7 uM by SDS-PAGE followed by fluorography analysis in presence of carbamylcholine and propofol. To be noted: tested as the 3H-labelled form. Summed up: as §2
Data set [21] deals with Tetronarce californica. Description: Binding affinity to Torpedo californica nACh-alpha receptor assessed as photoincorporation at 1.7 uM by SDS-PAGE followed by fluorography analysis in presence of carbamylcholine. The conditions noted are these: tested as the 3H-labelled form. Summed up:
as §2

Data set [22] deals with Tetronarce californica. Kind of data set: Binding affinity to Torpedo californica nACh-delta receptor assessed as photoincorporation at 1.7 uM by SDS-PAGE followed by fluorography analysis in presence of propofol. To be noted: tested as the 3H-labelled form. In a few lines: as §2
Data set [23] has as its system Tetronarce californica. Description: Binding affinity to Torpedo californica nACh-beta receptor assessed as photoincorporation at 1.7 uM by SDS-PAGE followed by fluorography analysis in presence of propofol. To be noted: tested as the 3H-labelled form. In a few lines:
as §2

Data set [24] has as its system Tetronarce californica. Description: Binding affinity to Torpedo californica nACh-delta receptor assessed as photoincorporation at 1.7 uM by SDS-PAGE followed by fluorography analysis in presence of phencyclidine. The conditions noted are these: tested as the 3H-labelled form. In a few lines: as §2
Data set [25] has as its target T2, GABA-A receptor; agonist GABA site (Homo sapiens). Kind of data set: Agonist activity at human alpha1beta2gamma2L GABAA receptor expressed in Xenopus oocytes assessed as potentiation of GABA-induced current response at 100 uM by two-electrode voltage clamp electrophysiology assay relative to control. To be noted: Oocyte. Type of data set: functional, cell-based.

The subject of data set [26] is Tetronarce californica. Description: Binding affinity to Torpedo californica nACh-beta receptor assessed as photoincorporation at 1.7 uM by SDS-PAGE followed by fluorography analysis. The conditions noted are these: tested as the 3H-labelled form. In a few lines:
as §2

Data set [27] can be described thus: Aqueous solubility of the compound in 0.01 M Tris-HCl buffer at pH 7.4. The format is physicochemical.
For data set [28], the system named is Tetronarce californica. Description: Binding affinity to Torpedo californica nACh-delta receptor assessed as photoincorporation at 1.7 uM by SDS-PAGE followed by fluorography analysis in presence of tetracaine. To be noted: tested as the 3H-labelled form. Summed up: as §2
Data set [29] concerns Tetronarce californica. Description: Binding affinity to Torpedo californica nACh-beta receptor assessed as photoincorporation at 1.7 uM by SDS-PAGE followed by fluorography analysis in presence of tetracaine. To be noted: tested as the 3H-labelled form. In a few lines:
as §2

Data set [30] is described as follows: Chemical stability of the compound in 0.01 M Tris-HCl buffer at pH 7.4 at 4 degC after 2.5 days. The conditions noted are these: pH 7.4, 60 h. Type of data set: physicochemical. In a few lines: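 Held near saturation in buffer at 4°C for at least 2.5 days, then analysed by reverse-phase HPLC.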
Data set [31] concerns Tetronarce californica. Kind of data set: Binding affinity to Torpedo californica nACh-alpha receptor assessed as decrease photoincorporation at 1.7 uM by SDS-PAGE followed by fluorography analysis in presence of carbamylcholine and phencyclidine. Details: scale not given: the % may be the effect or the level left. To be noted: tested as the 3H-labelled form. In a few lines:
as §2

Data set [32] concerns the target T3, 43 kDa receptor-associated protein of the synapse (Homo sapiens) (UniProt Q13702).
T3 sequence (whole entry): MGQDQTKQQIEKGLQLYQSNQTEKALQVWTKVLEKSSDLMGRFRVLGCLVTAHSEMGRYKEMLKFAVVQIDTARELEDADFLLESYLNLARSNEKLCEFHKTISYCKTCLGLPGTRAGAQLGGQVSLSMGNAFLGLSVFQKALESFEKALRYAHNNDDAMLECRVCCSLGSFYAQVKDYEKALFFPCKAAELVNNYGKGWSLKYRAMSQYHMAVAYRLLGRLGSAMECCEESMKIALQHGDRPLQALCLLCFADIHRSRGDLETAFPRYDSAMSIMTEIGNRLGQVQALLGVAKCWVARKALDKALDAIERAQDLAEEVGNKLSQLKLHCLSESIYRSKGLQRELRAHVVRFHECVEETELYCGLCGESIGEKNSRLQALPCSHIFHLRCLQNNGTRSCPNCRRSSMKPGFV
Kind of data set: Binding affinity to RAPsyn assessed as photoincorporation at 1.7 uM by SDS-PAGE followed by fluorography analysis. The conditions noted are these: tested as the 3H-labelled form. In a few lines: as §2

Data set [33] relates to Tetronarce californica. Description: Binding affinity to Torpedo californica nACh-gamma receptor assessed as photoincorporation at 1.7 uM by SDS-PAGE followed by fluorography analysis in presence of phencyclidine. To be noted: tested as the 3H-labelled form. In a few lines: as §2
Data set [34] has as its system Tetronarce californica. Kind of data set: Binding affinity to Torpedo californica nACh-beta receptor assessed as photoincorporation at 1.7 uM by SDS-PAGE followed by fluorography analysis in presence of phencyclidine. The conditions noted are these: tested as the 3H-labelled form. In a few lines:
as §2

In the case of `CC(C)c1cccc(C(C)C)c1O` [PROPOFOL], the half-maximal inhibitory concentration (IC50) in data set [1] turned out to be 7.3 µM. The figures for the fold change (FC) in data set [2] and in [5] were 2.4 and 2, respectively. The EC50 came out at 2.2 µM in the data set on Xenopus laevis, 5.2 µM in [3] and 50 µM in data set [9]. Further, the result in [4] and in data set [6] was inactive. The same compound yielded a solubility in data set [7] of 1000 µM (≈ 178 µg/mL). For the same compound, in data set [8], the Activity turned out to be 45%.
As for `CC(C)c1cc(CCCC2(C)N=N2)cc(C(C)C)c1O`, the outcome (in the data set on Tetronarce californica [10]; in data set [15]; in the data set on Tetronarce californica [17]; in [19]; in the data set on Tetronarce californica [26]; in [6]) was Active. Moreover, in data set [32], the outcome was Active. Besides, the IC50 in [1] is 4 µM. Further, the Activity was under 20% with Tetronarce californica [11]; under 20% in the data set on Tetronarce californica [12]; under 20% in the data set on Tetronarce californica [14]; under 20% in the data set on Tetronarce californica [16]; under 20% with Tetronarce californica [18]; 20% with Tetronarce californica [20]. The Activity was 100% in the data set on Tetronarce californica [21]; under 20% with Tetronarce californica [22]; under 20% with Tetronarce californica [23]; under 20% in the data set with Tetronarce californica [24]; under 20% in the data set on Tetronarce californica [28]; under 20% in the data set on Tetronarce californica [29]. The Activity was 20% with Tetronarce californica [31], 10% in [8], under 20% in the data set on Tetronarce californica [33] and under 20% in the data set with Tetronarce californica [34]. For the same compound, the fold change (FC) in data set [2] is 1.6; in data set [13], 9; in data set [25] it was 20; in data set [5], 1.6. For the same compound, the EC50 is 3.2 µM in the data set with Xenopus laevis, 4.5 µM in data set [3] and 15 µM in [9]. Further, the result in data set [4] was inactive. Moreover, the solubility in data set [27] was 73 µM (≈ 20 µg/mL). For the same compound, the Stability result in data set [30] was “Stable”.
